Source: PMC3697071 (Natural product communications, 2010)
Values after ≈ are worked out from the molar mass of the structure shown.

How the values were obtained:
Plasmodium falciparum = experiment: Antimalarial/parasite LDH assay, strains not distinguished in text; format: cell-based; conditions: for IC50: Plasmodium falciparum, read-out: antiplasmodial IC50; for antimalarial activity against Plasmodium falciparum: result in words
Summary of the method: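 Colorimetric assay of parasite lactate dehydrogenase (pLDH) activity in P. falciparum cultures, run in 96-well format on two strains: Sierra Leone D6 (chloroquine-sensitive) and Indochina W2 (chloroquine-resistant). DMSO served as vehicle control, with artemisinin and chloroquine as drug controls.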

[1] = tested on: P. falciparum W2 (chloroquine-resistant, Indochina); experiment: Antimalarial/parasite LDH assay, W2 clone; format: cell-based, Plasmodium falciparum; conditions: for IC50: Plasmodium falciparum, W2, read-out: P. falciparum W2 IC50; for P. falciparum W2 IC50: chloroquine-resistant clone W2
[2] = tested on: P. falciparum D6 (chloroquine-sensitive, Sierra Leone); experiment: Antimalarial/parasite LDH assay, D6 clone; format: cell-based, Plasmodium falciparum; conditions: for IC50: Plasmodium falciparum, D6, read-out: P. falciparum D6 IC50; for P. falciparum D6 IC50: chloroquine-sensitive clone D6
[3] = tested on: Aspergillus fumigatus ATCC 90906; experiment: Antimicrobial assay; format: cell-based; conditions: for IC50: Aspergillus fumigatus, ATCC90906, read-out: A. fumigatus IC50; for A. fumigatus IC50: first value of IC50/MIC; for A. fumigatus MIC: second value of IC50/MIC
[4] = tested on: Candida albicans ATCC 90028; experiment: Antimicrobial assay; format: cell-based; conditions: for IC50: Candida albicans, ATCC90028, read-out: C. albicans IC50; for C. albicans IC50: first value of IC50/MIC
[5] = tested on: Cryptococcus neoformans ATCC 90113; experiment: Antimicrobial assay; format: cell-based; conditions: for MIC / IC50: Cryptococcus neoformans; for MIC: ATCC90113, read-out: C. neoformans MIC; for C. neoformans IC50: first value of IC50/MIC; for IC50: ATCC90113, read-out: C. neoformans IC50; for C. neoformans MIC: second value of IC50/MIC
[6] = tested on: Leishmania donovani promastigotes; experiment: Antileishmanial assay; format: cell-based; conditions: 72 h; for IC50 / IC90: Leishmania donovani; for IC50: read-out: L. donovani IC50; for IC90: read-out: L. donovani IC90; for L. donovani IC50 / L. donovani IC90: promastigotes
[7] = tested on: Pseudomonas aeruginosa ATCC 27853; experiment: Antimicrobial assay; format: cell-based; conditions: for P. aureginosa IC50: first value of IC50/MIC; for IC50: ATCC27853, read-out: P. aureginosa IC50
Summary of the method: (§1)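 Modified CLSI broth susceptibility method. Ciprofloxacin drug control in each assay. […] MIC is the lowest test concentration allowing no detectable growth.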

Candida krusei ATCC 6258 = experiment: Antimicrobial assay; format: cell-based; conditions: for C. krusei IC50: first value of IC50/MIC; for C. krusei MIC: second value of IC50/MIC
[8] = tested on: Escherichia coli ATCC 35218; experiment: Antimicrobial assay; format: cell-based; conditions: for E. coli IC50: first value of IC50/MIC; for IC50: ATCC35218, read-out: E. coli IC50
Summary of the method: as §1

[9] = tested on: methicillin-resistant S. aureus ATCC 43300 (MRS); experiment: Antimicrobial assay; format: cell-based, Staphylococcus aureus; conditions: for MRS IC50 / MRS MIC: methicillin-resistant S. aureus; for MRS IC50: first value of IC50/MIC; for IC50 / MIC: Staphylococcus aureus; for IC50: ATCC43300, read-out: MRS IC50; for MIC: ATCC43300, read-out: MRS MIC; for MRS MIC: second value of IC50/MIC
Summary of the method: as §1

[10] = tested on: Mycobacterium intracellulare ATCC 23068; experiment: Antimicrobial assay; format: cell-based; conditions: for M. intracellulare IC50: first value of IC50/MIC; for IC50: ATCC23068, read-out: M. intracellulare IC50; for M. intracellulare MIC: second value of IC50/MIC
Summary of the method: as §1

[11] = tested on: Staphylococcus aureus ATCC 29213; experiment: Antimicrobial assay; format: cell-based; conditions: for S. aureus IC50: first value of IC50/MIC; for IC50 / MIC: Staphylococcus aureus; for IC50: ATCC29213, read-out: S. aureus IC50; for MIC: ATCC29213, read-out: S. aureus MIC; for S. aureus MIC: second value of IC50/MIC
Summary of the method: as §1

[12] = tested on: Candida glabrata ATCC 90030; experiment: Antimicrobial assay; format: cell-based; conditions: for C. glabrata IC50: first value of IC50/MIC
[13] = tested on: monkey kidney fibroblasts (VERO); experiment: Cytotoxicity assay; format: cell-based; conditions: VERO cells; max dose […] for pure compounds

Row | Compound | IC50 [1] [µg/mL] | IC50 [2] [µg/mL] | IC50 [3] [µg/mL] | IC50 [4] [µg/mL] | IC50 [6] [µg/mL] | IC90 [6] [µg/mL] | P. aureginosa IC50 [7] | C. krusei IC50 (Candida krusei ATCC 6258) | E. coli IC50 [8] | A. fumigatus IC50 [3] | C. albicans IC50 [4] | MRS IC50 [9] | M. intracellulare IC50 [10] | S. aureus IC50 [11] | C. neoformans IC50 [5] | C. glabrata IC50 [12] | IC50 ([7]; Pseudomonas aeruginosa) [µg/mL] | IC50 ([8]; Escherichia coli) [µg/mL] | IC50 [9] [µg/mL] | IC50 ([10]; Mycobacterium intracellulare) [µg/mL] | further results
1 | C[C@@H]1CC[C@H]2[C@@H](C)C(=O)O[C@@H]3O[C@@]4(C)CC[C@@H]1[C@]32OO4 [Artemisinin, reference compound] | < 0.026 | < 0.026 |  |  |  |  |  |  |  |  |  |  |  |  |  |  |  |  |  |  | IC50 (Plasmodium falciparum): < 0.026 µg/mL
2 | CCN(CC)CCCC(C)Nc1ccnc2cc(Cl)ccc12 (stereo not drawn) [Chloroquine, reference compound] | 0.14 (≈ 0.438 µM) | < 0.026 |  |  |  |  |  |  |  |  |  |  |  |  |  |  |  |  |  |  | 
3 | C[C@@H]1[C@H](O)[C@@H](C)/C=C/C=C/C=C/C=C/C=C/C=C/C=C/[C@H](O[C@@H]2O[C@H](C)[C@@H](O)[C@H](N)[C@@H]2O)C[C@@H]2O[C@](O)(C[C@@H](O)C[C@@H](O)[C@H](O)CC[C@@H](O)C[C@@H](O)CC(=O)O[C@H]1C)C[C@H](O)[C@H]2C(=O)O [Amphotericin B, reference compound] |  |  | 1.29 (≈ 1.4 µM) | 0.43 (≈ 0.465 µM) | 0.13 (≈ 0.141 µM) | 0.3 (≈ 0.325 µM) |  |  |  |  |  |  |  |  |  |  |  |  |  |  | MIC [5]: 1.25 µg/mL (≈ 1.35 µM)
4 | CC(C)c1cc2c(c(O)c1OC1OCC(O)C(O)C1O)C1(C)CCCC(C)(C)C1CC2 (stereo not drawn) [Compound 10, 11-hydroxy-8,11,13-abietatriene-12-O-β-xylopyranoside] |  |  |  |  |  |  | −/− (=Not Active) | −/− (- =Not Active) | −/− (=Not Active) | −/− (- =Not Active) | −/− (- =Not Active) | −/− (=Not Active) | −/− (=Not Active) | −/− (=Not Active) | −/− (- =Not Active) | −/− (- =Not Active) |  |  |  |  | 
5 | CC(C)C1=C(O)C(=O)C2=C(CC[C@H]3C(C)(C)CCC[C@]23C)C1=O [Compound 2, royleanone] | > 4.76 | > 4.76 | > 20 | > 20 |  |  |  |  |  |  |  |  |  |  |  |  | > 20 | > 20 | > 20 | > 20 | IC50 [11]: > 20 µg/mL; IC50 [5]: > 20 µg/mL
6 | CC(C)c1cc2c(cc1O)[C@@]1(C)CCCC(C)(C)[C@@H]1CC2 [Compound 6, ferruginol] | > 4.76 | > 4.76 | > 20 | > 20 | 4 (≈ 14 µM) | 13 (≈ 45.4 µM) |  |  |  |  |  |  |  |  |  |  | > 20 | > 20 | 0.96 (≈ 3.35 µM) | 14.5 (≈ 50.6 µM) | MIC [9]: 2.5 µg/mL (≈ 8.73 µM); MRS MIC [9]: 2.5 µg/mL; M. intracellulare MIC [10]: −; IC50 [11]: 1.33 µg/mL (≈ 4.64 µM); MIC [11]: 2.5 µg/mL (≈ 8.73 µM); S. aureus MIC [11]: 2.5 to 5 µg/mL; IC50 [5]: > 20 µg/mL
7 | CC(C)c1cc2c(c(O)c1O)[C@@]1(C)CCCC(C)(C)C1=C(O)C2=O [Compound 7, 6-hydroxysalvinolone] |  |  |  |  |  |  | −/− (=Not Active) | −/− (- =Not Active) | −/− (=Not Active) | 11.2 µg/mL | −/− (- =Not Active) | 1.56 µg/mL | −/− (=Not Active) | 1.75 µg/mL | 0.96 µg/mL | −/− (- =Not Active) |  |  |  |  | A. fumigatus MIC [3]: −; MRS MIC [9]: 2.5 µg/mL; antimalarial activity against Plasmodium falciparum (Plasmodium falciparum): weak antimalarial activity; P. falciparum W2 IC50 [1]: 2.5 µg/mL; VERO TC50 [13]: 4.5 µg/mL; S. aureus MIC [11]: 5 µg/mL; C. neoformans MIC [5]: 2.5 µg/mL; P. falciparum D6 IC50 [2]: 1.8 µg/mL; L. donovani IC50 [6]: 3.2 µg/mL; L. donovani IC90 [6]: 6.5 µg/mL
8 | N=C(N)c1ccc(OCCCCCOc2ccc(C(=N)N)cc2)cc1 [Pentamidine, reference compound] |  |  |  |  | 1.4 (≈ 4.11 µM) | 6 (≈ 17.6 µM) |  |  |  |  |  |  |  |  |  |  |  |  |  |  | 
9 | CC(CO)c1cc2c(c(O)c1O)[C@@]1(C)CCCC(C)(C)C1=C(O)C2=O (stereo partly drawn) [Compound 8, 6,11,12,16-tetrahydroxy-5,8,11,13-abietatetra-en-7-one] |  |  |  |  |  |  | −/− (=Not Active) | 14.5 µg/mL | −/− (=Not Active) | −/− (- =Not Active) | −/− (- =Not Active) | 8.44 µg/mL | −/− (=Not Active) | 6.8 µg/mL | 5.9 µg/mL | 14.9 µg/mL |  |  |  |  | C. krusei MIC (Candida krusei ATCC 6258): 20 µg/mL; MRS MIC [9]: 20 µg/mL; P. falciparum W2 IC50 [1]: 4.8 µg/mL; S. aureus MIC [11]: 20 µg/mL; C. neoformans MIC [5]: 20 µg/mL; C. glabrata MIC ([12]; second value of IC50/MIC): 20 µg/mL; P. falciparum D6 IC50 [2]: 3.0 µg/mL; L. donovani IC50 [6]: 12 µg/mL; L. donovani IC90 [6]: 22 µg/mL
10 | CC1=C(C)C2=CC(=O)c3c(O)c4c(c(O)c3[C@@]2(C)CC1)O[C@@H](C)C4 [Compound 9, uncinatone] |  |  |  |  |  |  | −/− (=Not Active) | −/− (- =Not Active) | −/− (=Not Active) | −/− (- =Not Active) | −/− (- =Not Active) | −/− (=Not Active) | −/− (=Not Active) | −/− (=Not Active) | −/− (- =Not Active) | −/− (- =Not Active) |  |  |  |  | antimalarial activity against Plasmodium falciparum (Plasmodium falciparum): inactive; L. donovani IC50 [6]: 0.2 µg/mL; L. donovani IC90 [6]: 0.9 µg/mL
11 | CC(C)C1=CC2=CC(=O)[C@H]3C(C)(C)CCC[C@]3(C)C2=C(O)C1=O [Compound 3, taxodione] | 1.2 (≈ 3.82 µM) | 1.2 (≈ 3.82 µM) | 8.9 (≈ 28.3 µM) | 12.5 (≈ 39.8 µM) | 0.08 (≈ 0.254 µM) | 0.21 (≈ 0.668 µM) |  |  |  |  |  |  |  |  |  |  | > 20 | > 20 | 1.47 (≈ 4.68 µM) | 11.9 (≈ 37.8 µM) | C. krusei MIC (Candida krusei ATCC 6258): −; A. fumigatus MIC [3]: −; C. albicans MIC ([4]; second value of IC50/MIC): −; MIC [9]: 2.5 µg/mL (≈ 7.95 µM); MRS MIC [9]: 2.5 µg/mL; IC50 (Plasmodium falciparum): 1.2 to 4.8 µg/mL (≈ 3.82 to 15.3 µM); antimalarial activity against Plasmodium falciparum (Plasmodium falciparum): weak antimalarial activity; M. intracellulare MIC [10]: −; IC50 [11]: 1.35 µg/mL (≈ 4.29 µM); MIC [11]: 5 µg/mL (≈ 15.9 µM); S. aureus MIC [11]: 2.5 to 5 µg/mL; IC50 [5]: 0.58 µg/mL (≈ 1.84 µM); MIC [5]: 1.25 µg/mL (≈ 3.98 µM); C. neoformans MIC [5]: 1.25 µg/mL
12 | O=C(O)c1cn(C2CC2)c2cc(N3CCNCC3)c(F)cc2c1=O [Ciprofloxacin, reference compound] |  |  |  |  |  |  |  |  |  |  |  |  |  |  |  |  | 0.06 (≈ 0.181 µM) | 0.004 (≈ 0.0121 µM) | 0.08 (≈ 0.241 µM) | 0.3 (≈ 0.905 µM) | MIC ([7]; Pseudomonas aeruginosa, ATCC27853, read-out: P. aureginosa MIC): 0.25 µg/mL (≈ 0.754 µM); MIC ([8]; Escherichia coli, ATCC35218, read-out: E. coli MIC): 0.008 µg/mL (≈ 0.0241 µM); MIC [9]: 0.25 µg/mL (≈ 0.754 µM); MIC ([10]; Mycobacterium intracellulare, ATCC23068, read-out: M. intracellulare MIC): 1 µg/mL (≈ 3.02 µM); IC50 [11]: 0.1 µg/mL (≈ 0.302 µM); MIC [11]: 0.25 µg/mL (≈ 0.754 µM)
